# Measured values: ChEMBL document CHEMBL1151741, “Aryl bis(diazeniumdiolates): potent inducers of S-glutathionylation of cellular proteins and their in vitro antiproliferative activities” (J Med Chem, 2008)
# Activity calls are given as the source filed them. No cut-off for these calls is given here.
# Key:
# A549 = experiment: Antiproliferative activity against human A549 cells after 72 hrs by MTT assay; assay type: functional, cell-based; details: A549, 72 h
# Method in brief: (§1)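 Cells kept in RPMI 1640 with 10% fetal calf serum, penicillin/streptomycin and 2 mM glutamine at 37 °C, 5% CO2. Seeded at 10⁴ per well and grown 24 h. Increasing drug concentrations (from 10 mM DMSO stocks, diluted in PBS) were added for 72 h at 37 °C. Proliferation was read by MTT. Six repeats per concentration, at least two independent experiments. IC50 is 50% proliferation inhibition; TGI is total growth inhibition.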
# [1] = Antiproliferative activity against human HCT 116 cells after 72 hrs by MTT assay; assay type: functional, cell-based; details: HCT-116, 72 h; method in brief: as §1
# PC-3 = experiment: Antiproliferative activity against human PC-3 cells after 72 hrs by MTT assay; assay type: functional, cell-based; details: PC-3, 72 h; method in brief: as §1
# HT-29 = experiment: Antiproliferative activity against human HT-29 cells after 72 hrs by MTT assay; assay type: functional, cell-based; details: HT-29, 72 h; method in brief: as §1
# HL-60 [2] = experiment: Induction of protein S-glutathionylation in human HL-60 cell lysate at 5 uM; assay type: functional, cell-based
# Method in brief: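 Equal numbers of HL-60 cells in complete RPMI medium were given 5 μM compound or a DMSO vehicle control. Cells were lysed in pH 7.2 Hepes/NP-40/deoxycholate buffer with protease inhibitors. 10 μg of protein was run on SDS-PAGE under nonreducing conditions and blotted to PVDF. Blots were probed with anti-glutathione monoclonal antibody (1:1000, 3 h, room temperature), then HRP secondary, with ECL detection. Blots were stripped and reprobed for β-actin as a loading control.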
# [3] = Nitric oxide release measured per mole of compound at pH 7.4 in presence of glutathione
# Method in brief: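 Compound stock was injected into 0.1 M phosphate buffer, pH 7.4, containing 4 mM GSH and 50 μM DTPA, sparged with inert gas. NO was followed by chemiluminescence at 37 °C until the signal returned to baseline (25 min – 5 h). The integrated curve gave mol NO per mol compound.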
# OVCAR-5 = experiment: Antiproliferative activity against human OVCAR5 cells after 72 hrs by MTT assay; assay type: functional, cell-based; details: OVCAR-5, 72 h; method in brief: as §1
# HCT-15 = experiment: Antiproliferative activity against human HCT-15 cells after 72 hrs by MTT assay; assay type: functional, cell-based; details: HCT-15, 72 h; method in brief: as §1
# U-937 = experiment: Antiproliferative activity against human U937 cells after 72 hrs by MTT assay; assay type: functional, cell-based; details: U-937, 72 h; method in brief: as §1
# HL-60 [4] = experiment: Antiproliferative activity against human HL-60 cells after 72 hrs by MTT assay; assay type: functional, cell-based; details: HL-60, 72 h; method in brief: as §1
# OVCAR-3 = experiment: Antiproliferative activity against human OVCAR-3 cells after 72 hrs by MTT assay; assay type: functional, cell-based; details: OVCAR-3, 72 h; method in brief: as §1
# [5] = Antiproliferative activity against human H441 cells after 72 hrs by MTT assay; assay type: functional, cell-based; details: NCI-H441, 72 h; method in brief: as §1
structure (smiles),measurement,setting,value
CNc1ccc(C(=O)Oc2cc(O/N=[N+](\[O-])N(C)C)c([N+](=O)[O-])cc2[N+](=O)[O-])cc1,IC50,A549,> 10 µM
same,TGI,A549,> 10 µM
same,IC50,[1],5.5 µM
same,TGI,[1],> 10 µM
same,IC50,PC-3,> 10 µM
same,TGI,PC-3,> 10 µM
same,IC50,HT-29,7 µM
same,TGI,HT-29,> 10 µM
same,Activity,HL-60 [2],Active
same,Activity,[3],1.4 mol/mol
same,IC50,OVCAR-5,7.8 µM
same,TGI,OVCAR-5,> 10 µM
same,IC50,HCT-15,5.7 µM
same,TGI,HCT-15,> 10 µM
same,IC50,U-937,2.7 µM
same,TGI,U-937,5.5 µM
same,TGI,HL-60 [4],> 10 µM
same,IC50,OVCAR-3,5 µM
same,TGI,OVCAR-3,9.5 µM
same,IC50,[5],4.9 µM
same,TGI,[5],> 10 µM
CCCOC(=O)N1CCN(/[N+]([O-])=N/Oc2cc(O/N=[N+](\[O-])N(C)C)c([N+](=O)[O-])cc2[N+](=O)[O-])CC1,Activity,HL-60 [2],Active
same,Activity,[3],3.7 mol/mol
same,IC50,HL-60 [4],1.6 µM
same,TGI,HL-60 [4],3.9 µM
CN(C)/[N+]([O-])=N/Oc1cc(O/N=[N+](\[O-])N2CCCC2)c([N+](=O)[O-])cc1[N+](=O)[O-],Activity,HL-60 [2],Active
same,Activity,[3],3.6 mol/mol
same,IC50,HL-60 [4],2.3 µM
same,TGI,HL-60 [4],4.9 µM
CN(C)/[N+]([O-])=N/Oc1cc(O/N=[N+](\[O-])N2CCCCC2)c([N+](=O)[O-])cc1[N+](=O)[O-],Activity,HL-60 [2],Active
same,Activity,[3],3.7 mol/mol
same,IC50,HL-60 [4],1.7 µM
same,TGI,HL-60 [4],4.9 µM
CCN(CC)C(=O)N1CCN(/[N+]([O-])=N/Oc2cc(O/N=[N+](\[O-])N(C)C)c([N+](=O)[O-])cc2[N+](=O)[O-])CC1,Activity,HL-60 [2],Active
same,Activity,[3],3.5 mol/mol
same,IC50,HL-60 [4],1.9 µM
same,TGI,HL-60 [4],4.9 µM
CCOC(=O)N1CCN(/[N+]([O-])=N/Oc2cc(O/N=[N+](\[O-])N(CC)CC)c([N+](=O)[O-])cc2[N+](=O)[O-])CC1,Activity,HL-60 [2],Active
same,Activity,[3],3.1 mol/mol
same,IC50,HL-60 [4],2.1 µM
same,TGI,HL-60 [4],5 µM
O=C(O)[C@@H]1CCCN1/[N+]([O-])=N/Oc1cc(O/N=[N+](\[O-])N2CCC[C@H]2C(=O)O)c([N+](=O)[O-])cc1[N+](=O)[O-],Activity,HL-60 [2],inactive
same,Activity,[3],3.5 mol/mol
same,IC50,HL-60 [4],9.6 µM
same,TGI,HL-60 [4],> 10 µM
CCN(CC)C(=O)N1CCN(/[N+]([O-])=N/Oc2cc(O/N=[N+](\[O-])N(CC)CC)c([N+](=O)[O-])cc2[N+](=O)[O-])CC1,Activity,HL-60 [2],Active
same,Activity,[3],3 mol/mol
same,IC50,HL-60 [4],2.9 µM
same,TGI,HL-60 [4],> 10 µM
CC1CCCCN1/[N+]([O-])=N/Oc1cc(O/N=[N+](\[O-])N(C)C)c([N+](=O)[O-])cc1[N+](=O)[O-] (centres undefined),Activity,HL-60 [2],Active
same,Activity,[3],3 mol/mol
same,IC50,HL-60 [4],1.5 µM
same,TGI,HL-60 [4],4.9 µM
CCCCOC(=O)N1CCN(/[N+]([O-])=N/Oc2cc(O/N=[N+](\[O-])N(C)C)c([N+](=O)[O-])cc2[N+](=O)[O-])CC1,Activity,HL-60 [2],Active
same,Activity,[3],3.1 mol/mol
same,IC50,HL-60 [4],0.9 µM
same,TGI,HL-60 [4],2.7 µM
O=[N+]([O-])c1cc([N+](=O)[O-])c(O/N=[N+](\[O-])N2CCC[C@H]2CO)cc1O/N=[N+](\[O-])N1CCC[C@H]1CO,Activity,HL-60 [2],Active
same,Activity,[3],2.5 mol/mol
same,IC50,HL-60 [4],4 µM
same,TGI,HL-60 [4],> 10 µM
CN(C)/[N+]([O-])=N/Oc1cc(O/N=[N+](\[O-])N2CCCC2CO)c([N+](=O)[O-])cc1[N+](=O)[O-] (centres undefined),IC50,A549,5.1 µM
same,TGI,A549,6 µM
same,IC50,[1],1.6 µM
same,TGI,[1],3.6 µM
same,IC50,PC-3,3.3 µM
same,TGI,PC-3,7 µM
same,IC50,HT-29,2.4 µM
same,TGI,HT-29,4.5 µM
same,Activity,HL-60 [2],Active
same,Activity,[3],3 mol/mol
same,IC50,OVCAR-5,2.5 µM
same,TGI,OVCAR-5,4 µM
same,IC50,HCT-15,1.7 µM
same,TGI,HCT-15,3.3 µM
same,IC50,U-937,0.8 µM
same,TGI,U-937,1.2 µM
same,IC50,HL-60 [4],1 µM
same,TGI,HL-60 [4],2 µM
same,IC50,OVCAR-3,1.7 µM
same,TGI,OVCAR-3,3.8 µM
same,IC50,[5],2.1 µM
same,TGI,[5],4.5 µM
CCN(CC)/[N+]([O-])=N/Oc1cc(O/N=[N+](\[O-])N(C)C)c([N+](=O)[O-])cc1[N+](=O)[O-],Activity,HL-60 [2],Active
same,Activity,[3],3.8 mol/mol
same,IC50,HL-60 [4],1 µM
same,TGI,HL-60 [4],2.3 µM
CCOC(=O)N1CCN(/[N+]([O-])=N/Oc2cc(O/N=[N+](\[O-])N(C)C)c([N+](=O)[O-])cc2[N+](=O)[O-])CC1,IC50,A549,9.1 µM
same,TGI,A549,> 30 µM
same,IC50,[1],2.4 µM
same,TGI,[1],4 µM
same,IC50,PC-3,5 µM
same,TGI,PC-3,7 µM
same,IC50,HT-29,4.5 µM
same,TGI,HT-29,10 µM
same,Activity,HL-60 [2],Active
same,Activity,[3],2.7 mol/mol
same,IC50,OVCAR-5,3.3 µM
same,TGI,OVCAR-5,9 µM
same,IC50,HCT-15,2.5 µM
same,TGI,HCT-15,4 µM
same,IC50,U-937,1.3 µM
same,TGI,U-937,3 µM
same,IC50,HL-60 [4],1.2 µM
same,TGI,HL-60 [4],2 µM
same,IC50,OVCAR-3,1.3 µM
same,TGI,OVCAR-3,2.3 µM
same,IC50,[5],5 µM
same,TGI,[5],7 µM
CCN(CC)/[N+]([O-])=N/Oc1cc(O/N=[N+](\[O-])N2CCCC2CO)c([N+](=O)[O-])cc1[N+](=O)[O-] (centres undefined),Activity,HL-60 [2],Active
same,Activity,[3],3 mol/mol
same,IC50,HL-60 [4],1.8 µM
same,TGI,HL-60 [4],4 µM
CN(C)/[N+]([O-])=N/Oc1cc(O/N=[N+](\[O-])N2CCN(c3ncccn3)CC2)c([N+](=O)[O-])cc1[N+](=O)[O-],Activity,HL-60 [2],Active
same,Activity,[3],3.5 mol/mol
same,IC50,HL-60 [4],1.2 µM
same,TGI,HL-60 [4],5 µM
CCOC(=O)N1CCN(/[N+]([O-])=N/Oc2cc(O/N=[N+](\[O-])N3CCN(C(=O)N(CC)CC)CC3)c([N+](=O)[O-])cc2[N+](=O)[O-])CC1,IC50,A549,3.9 µM
same,TGI,A549,10 µM
same,IC50,[1],1.5 µM
same,TGI,[1],4 µM
same,IC50,PC-3,3.3 µM
same,TGI,PC-3,8 µM
same,IC50,HT-29,2.5 µM
same,TGI,HT-29,6.5 µM
same,Activity,HL-60 [2],Active
same,Activity,[3],2.9 mol/mol
same,IC50,OVCAR-5,1.9 µM
same,TGI,OVCAR-5,5.5 µM
same,IC50,HCT-15,1.6 µM
same,TGI,HCT-15,4.5 µM
same,IC50,U-937,0.9 µM
same,TGI,U-937,3 µM
same,IC50,HL-60 [4],0.9 µM
same,TGI,HL-60 [4],3 µM
same,IC50,OVCAR-3,1.4 µM
same,TGI,OVCAR-3,4 µM
same,IC50,[5],1.7 µM
same,TGI,[5],4 µM
